Screening results deposited in PubChem by several laboratories.
T cruzi repl – blocks replication of Trypanosoma cruzi; 300,000 tested, 1.4% active; AID 1885; T. cruzi beta-gal in NIH3T3, luminescence, 90 h; inhibition, % (no concentration beside the values);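 active = mean inhibition across valid replicates above about 55%, limit read from the data; inconclusive = mean below that limit but half or more replicates reach it; inactive = mean below it, under half of replicates reach it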;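 note: signal also drops with host cell toxicity which is not excluded here; 0% = plate median of DMSO wells and 100% = zero luminescence signal; higher percent means less beta-gal luminescence so fewer parasites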
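System: Mouse NIH/3T3 fibroblasts infected with β-gal-expressing T. cruzi Tulahuen C4 | Quantity: NIH/3T3 cells, 5,000 per well | Reagent: 5000 reporter trypomastigotes per well | Dosing: Compound pinned at 50 nL/well, DMSO | Schedule: 3 h host attachment, then at least 90 h co-culture | Detection: GalScreen luminescence, 60 min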
PolyA inh – blocks polyadenylation in yeast reporter cells | S. cerevisiae SKY197-pL101 polyadenylation reporter, beta-gal luminescence; efflux-impaired pdr1/pdr3 knockout yeast; score 100 = 6 SD above DMSO | activity score, % at 12 µM | 300,000 tested, 0.02% active;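 active = lowest replicate activity score at least 50, where 100 means six control SD above control mean; inconclusive = lowest score under 50 but half or more replicates reach 50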;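 note: yeast exposed to compound for 9 h at 30 °C; higher score means more reporter readthrough which indicates perturbed polyadenylation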
Lmaj promast – Leishmania major promastigote growth inhibition. Leishmania major promastigotes, resazurin fluorescence viability. inhibition, % at 10 µM. 200,000 tested, 9% active. AID 1063;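 note: promastigotes grown with compound for 44 hours at 28 °C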
NALP1 inh – NALP1 inhibition. 280,000 tested, 0.61% active. AID 2071. S. cerevisiae NALP1/ASC/caspase-1 growth, X-gal OD620, 72 h. inhibition, % at 10 µM; in the data active = inhibition mostly above about 24%, no sharp cut-off; inactive = mostly below about 32%
NLRP3 yeast inh – inhibitors of NALP3 inflammasome in yeast | 330,000 tested, 0.39% active | Yeast reconstituted NLRP3/ASC/caspase-1, beta-gal luminescence, 24 h | inhibition, % at 10 µM;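 active = inhibition of 50% or more; inactive = inhibition below 50%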;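 note: plate controls were induced DMSO wells for no effect and uninduced yeast grown without galactose for full effect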
Calb FLC – C. albicans growth modulation with fluconazole. C. albicans CaCi-2 + fluconazole, Alamar Blue growth, 48 h. growth inhibition, % (test concentration not listed). 300,000 tested, 0.57% active;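 active = growth inhibition above about 58% in most replicates, limit read from the data, passing the limit was not always enough; inconclusive = exactly half the replicates above a set limit; inactive = most replicates below a set limit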;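 note: all wells also contain fluconazole at 8 µg/ml as a sub-toxic cotreatment; 0% = median of DMSO wells and 100% = median of geldanamycin control wells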
NALP3 yeast conf – NALP3 inhibition confirmation in yeast. yeast expressing human NALP3, luminescence. shares compounds with NLRP3 yeast inh. AID 435006. 1,300 tested, 81% active. inhibition, % at 10 µM; in the data active = inhibition above about 48%
Casp1 ASC ctr – active in yeast caspase-1-ASC counter-screen for NALP3 inhibitors; shares compounds with NLRP3 yeast inh; yeast expressing Caspase-1-ASC, luminescence counter screen; inhibition, % at 10 µM; 1,000 tested, 66% active
NALP3 retest – yeast NALP3 inhibition, confirmed on retest | shares compounds with NLRP3 yeast inh | yeast expressing human NALP3, luminescence read-out | inhibition, % at 10 µM | 1,000 tested, 53% active
* = called active by the depositor; ? = inconclusive; . = not tested or not shown. The entries come from a sample that favours hits as a whole. Cut-off read from the data, not from the text of the source, unless noted: active = inhibition above about 50%; inactive = the rest.

SMILES	T cruzi repl	PolyA inh	Lmaj promast	NALP1 inh	NLRP3 yeast inh	Calb FLC	NALP3 yeast conf	Casp1 ASC ctr	NALP3 retest
Cc1ccccc1-c1ccc(Nc2ccc(N3CCOCC3)cc2)nn1	70*	-21	10	21	64*	-6	74*	60*	62*
CCOc1cc(C=O)ccc1OCCSc1ccc(C)cc1	0	-25	40	19	65*	15	69*	65*	39
CO/N=C(\Cn1ncc(N2CCCC2)c(Cl)c1=O)c1ccc(Cl)cc1	9	-16	6	22	70*	-4	73*	75*	60*
CCCCCCCCCCCCOC(=O)C[N+](C)(C)C	.	11	.	.	54*	-5	46	59*	52*
Fc1ccc(CSc2nnc(-c3cnccn3)n2Cc2ccco2)cc1	-10	-9	5	7	-123	?	-21	.	.
COc1ccc(C(=O)NNC(=S)NC(=O)c2ccc(F)cc2)cc1Br	8	24	.	.	62*	5	71*	60*	60*
CCOC(=O)Cn1c(COc2ccccc2OC)[n+](C)c2ccccc21	5	2	.	.	22	1	.	.	.
O=C(NNC(=S)NC(=O)c1ccc(Br)cc1)c1ccc([N+](=O)[O-])cc1	17	13	.	4	53*	87*	37	37	54*
CCCCCCCCCCCCCCCC[N+](C)(C)CC	35	-2	.	.	65*	77*	64*	62*	68*
Nc1cc(N2CCCCC2)c([N+](=O)[O-])cc1Cl	5	-27	14	36	51*	-6	9	.	.
O=C(NNC(=O)c1ccc(Oc2ccc(C3SCCS3)cc2)o1)c1ccc(Cl)cc1	11	-13	.	.	53*	-4	34	.	.
CN1C(=O)C2C(c3ccc(N(C)C)cc3)NN(Cc3ccccc3)C2C1=O (stereo unspecified)	-4	-13	17	0	34	7	.	.	.
CC(C)CC1c2[nH]c3ccccc3c2CCN1C(=O)C1CCOCC1 (stereo unspecified)	-3	1	32	-5	11	15	.	.	.
Cc1sc(NC(=S)Nc2ccc(F)cc2)c(C(N)=O)c1C	-20	-13	4	-15	.	1	.	.	.
O=C(NNc1c(Cl)cccc1Cl)C1CCC1	-10	?	.	.	-17	-6	.	.	.
O=C(NCCc1ccc(F)cc1)c1cc(=O)c2ccccc2o1	-8	3	3	3	15	-12	.	.	.
CC(C)(C)C1CCC(=NOC(=O)c2ccc(F)cc2)CC1 (stereo unspecified)	-5	-100	-3	-22	59*	15	79*	54*	42
COc1cc(C(=O)NCCc2ccc(F)cc2)ccc1OCC(=O)N1CCOCC1	22	2	.	.	15	-17	.	.	.
Cc1ccc(CNc2cnn(C34CC5CC(CC(C5)C3)C4)c(=O)c2Cl)cc1	37	-34	11	26	53*	3	49*	6	25
COc1ccc2nc(NC(=O)C3CCCN(S(=O)(=O)c4cccc5nonc45)C3)sc2c1 (stereo unspecified)	26	-11	9	7	20	10	.	.	.
O=C(NNC(=O)c1c(O)c2ccccc2[nH]c1=O)c1ccccc1Br	-1	25	.	13	57*	-24	72*	47	47
CCN1CCN(c2nc(C)c3c(n2)CC(C)CC3=O)CC1 (stereo unspecified)	13	5	-3	-4	-6	-2	.	.	.
COc1ccccc1N(C)S(=O)(=O)c1ccc(C(=O)OCC(=O)NCCC2=CCCCC2)cc1	-7	-18	34	31	1	-8	.	.	.
Cc1ccc(-c2cc(NC(=O)CCl)n(-c3ccccc3)n2)cc1	4	-41	100*	.	54*	-3	33	.	.
COc1ccc(N2CCN(C(=O)Nc3cccc(C(F)(F)F)c3)CC2)cc1	-10	-8	3	9	-105	-2	-12	.	.
SMILES	T cruzi repl	PolyA inh	Lmaj promast	NALP1 inh	NLRP3 yeast inh	Calb FLC	NALP3 yeast conf	Casp1 ASC ctr	NALP3 retest
COc1cc(-c2nc(-c3ccccc3)c(-c3cccs3)[nH]2)cc(OC)c1O	25	-11	47	-8	-15	22	.	.	.
CC(NC(=O)CNC(=O)c1sc2ccccc2c1Cl)c1cccnc1 (stereo unspecified)	3	10	.	-14	-4	-10	.	.	.
COc1ccc(-n2c(C)c(C)c3c(N)ncnc32)cc1	-17	-4	.	26	18	-1	.	.	.
CC1Cc2ccccc2N1CC(=O)NC(c1ccccc1)c1ccccc1 (stereo unspecified)	26	8	-3	16	-3	-4	.	.	.
O=C1C(=C(c2ccccc2)c2ccccc2)Nc2ccccc21	18	-18	4	7	62*	0	8	.	.
Cc1c(C(=O)NCCC2=CCCCC2)oc2ccc(S(=O)(=O)N3CCOCC3)cc12	.	.	28	6	58*	.	62*	55*	43
CN(C)NC(=O)c1cccc(Cl)c1	12	-11	.	29	-3	7	.	.	.
O=C(/C=C\Nc1ccccn1)c1ccccc1	-1	34	-2	-5	63*	-34	46*	59*	54*
Nc1nc(-c2ccc([N+](=O)[O-])cc2)cs1	-2	17	0	25	13	4	.	.	.
N#Cc1cc2c(nc1SCc1nc3ccccc3[nH]1)CCC2	-13	-23	12	10	66*	32	79*	.	.
CC(C)(C)C(=O)Nc1ccc(N=Nc2ccccc2)cc1	11	-13	21	-6	53*	-5	65*	50	39
COc1ccc(S(=O)(=O)N2CCN(c3nc(C)cc(C)n3)CC2)cc1	-5	16	.	20	53*	-2	65*	63*	58*
CN1/C(=C\C=N\O)C(C)(C)c2ccccc21	-16	4	7	4	14	7	.	.	.
O=C(CCNc1ccc(Cl)cc1)c1cccs1	9	-12	32	39	41	-2	.	.	.
Cc1ccc(Nc2c([N+](=O)[O-])ccc3c2=NC2(CCCCC2)N=3)cc1	8	-74	51*	-10	52*	15	56*	.	.
CN1CCN(c2ccc(S(=O)(=O)N3CCOCC3)cc2NC(=O)Cc2ccccc2F)CC1	.	.	.	.	9	.	.	.	.
CC[C@@]1(C(=O)OC)N[C@H](CN(C)S(=O)(=O)c2ccc(C(C)(C)C)cc2)[C@@H]2C(=O)N(Cc3ccccc3)C(=O)[C@@H]21	.	.	.	.	6	.	.	.	.
Cc1ccc(Nc2nc(N)c3ccccc3n2)cc1Cl	46	10	.	37	55*	69	65*	38	32
CS(=O)(=O)N(CC(=O)Nc1ccccc1-c1ccccc1)c1ccc(F)cc1	4	-11	18	7	24	5	.	.	.
O=C(Nc1ccc(Br)cn1)c1cccc2ccccc12	2	-14	.	.	52*	2	21	.	.
COc1ccc(-c2noc(CSc3nc4ccccc4c(=O)n3-c3ccccc3)n2)cc1OC	18	4	24	4	1	-8	.	.	.
CCn1c(CCC(=O)Nc2ccccc2F)nnc1SCC(=O)Nc1ccc(OC)cc1	-7	0	.	11	-2	0	.	.	.
